Legend:
A549 [1] = assay: Cytotoxicity against human A549 cells after 48 hrs by MTT assay; assay type: functional, cell-based
Method in brief: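 A549 cells grown in RPMI with 5% FBS and 1% penicillin-streptomycin. Seeded at 4000 cells/well, attached overnight, then exposed to compound at 0.01–100 µmol for 48 h. MTT added for 4 h, formazan dissolved in DMSO, absorbance read at 570 nm. Mean of at least three independent experiments, each in triplicate.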

[2] = Inhibition of TNF-alpha-induced NF-kappaB (unknown origin) activation transfected in human A549 cells after 7 hrs by bright-glo luciferase reporter gene assay; assay type: cell-based
Method in brief: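 A549 cells co-transfected with pNF-κB-Luc and pSV-β-galactosidase (internal control) using lipofectamine. Medium changed at 6 h, cells cultured a further 6 h, then given TNF-α 15 ng/ml and compound together for 7 h. Read-out is Bright-Glo luciferase, corrected for background and viability and expressed relative to TNF-α-only cells. IC50 from a variable-slope sigmoidal fit.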

A549 [3] = assay: Cytotoxicity against human A549 cells transfected with NF-kappaB assessed as reduction of cell viability relative to control; assay type: cell-based; parameters: concentration or dose not given beside the values
[4] = Metabolic stability in 80% human plasma assessed as compound remaining at 5 mg/ml measured at 120 mins by HPLC analysis; assay type: ADME, cell-free; settings: read-out: Stability
Method in brief: (§1)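 Human plasma at 80%, diluted with isotonic phosphate buffer pH 7.4, 37 °C in a water bath. Compound stock is 5 mg/ml in THF, diluted 1:10 into the plasma. Samples were taken at 0, 15, 30, 60 and 120 min, quenched in ACN, centrifuged 5 min, and the supernatant analysed by HPLC for ester remaining.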

[5] = Metabolic stability in 80% human plasma assessed as compound remaining at 5 mg/ml measured at 60 mins by HPLC analysis; assay type: ADME, cell-free; settings: read-out: Stability; method in brief: as §1
[6] = Metabolic stability in 80% human plasma assessed as compound remaining at 5 mg/ml measured at 15 mins by HPLC analysis; assay type: ADME, cell-free; settings: read-out: Stability; method in brief: as §1
[7] = Metabolic stability in 80% human plasma assessed as compound remaining at 5 mg/ml measured at 30 mins by HPLC analysis; assay type: ADME, cell-free; settings: read-out: Stability; method in brief: as §1
[8] = Chemical stability in simulated gastric fluid assessed as compound remaining at 5 mg/ml at pH 2 measured at 8 hrs by HPLC analysis; assay type: physicochemical; settings: read-out: Stability
Method in brief: (§2)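 Stability in simulated gastric fluid, HCl buffer pH 2, 37 °C in a water bath. Compound stock is 5 mg/ml in THF, diluted 1:10 into buffer. Samples were taken at 0, 2, 5, 8 and 12 h, diluted with ACN and analysed by HPLC. % remaining = peak area at each time / peak area at 0 min × 100.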

[9] = Chemical stability in simulated gastric fluid assessed as compound remaining at 5 mg/ml at pH 2 measured at 12 hrs by HPLC analysis; assay type: physicochemical; settings: read-out: Stability; method in brief: as §2
[10] = Chemical stability in simulated gastric fluid assessed as compound remaining at 5 mg/ml at pH 2 measured at 5 hrs by HPLC analysis; assay type: physicochemical; settings: read-out: Stability; method in brief: as §2
[11] = Chemical stability in simulated gastric fluid assessed as compound remaining at 5 mg/ml at pH 2 measured at 2 hrs by HPLC analysis; assay type: physicochemical; settings: read-out: Stability; method in brief: as §2
[12] = target: T1, Inhibitor of nuclear factor kappa-B kinase subunit beta (Homo sapiens, UniProt O14920); assay: Inhibition of FLAG-tagged human recombinant IKKbeta phosphorylation expressed in baculovirus infected insect Sf9 cells after 1 hr by luminescence assay
T1 sequence (O14920 whole entry): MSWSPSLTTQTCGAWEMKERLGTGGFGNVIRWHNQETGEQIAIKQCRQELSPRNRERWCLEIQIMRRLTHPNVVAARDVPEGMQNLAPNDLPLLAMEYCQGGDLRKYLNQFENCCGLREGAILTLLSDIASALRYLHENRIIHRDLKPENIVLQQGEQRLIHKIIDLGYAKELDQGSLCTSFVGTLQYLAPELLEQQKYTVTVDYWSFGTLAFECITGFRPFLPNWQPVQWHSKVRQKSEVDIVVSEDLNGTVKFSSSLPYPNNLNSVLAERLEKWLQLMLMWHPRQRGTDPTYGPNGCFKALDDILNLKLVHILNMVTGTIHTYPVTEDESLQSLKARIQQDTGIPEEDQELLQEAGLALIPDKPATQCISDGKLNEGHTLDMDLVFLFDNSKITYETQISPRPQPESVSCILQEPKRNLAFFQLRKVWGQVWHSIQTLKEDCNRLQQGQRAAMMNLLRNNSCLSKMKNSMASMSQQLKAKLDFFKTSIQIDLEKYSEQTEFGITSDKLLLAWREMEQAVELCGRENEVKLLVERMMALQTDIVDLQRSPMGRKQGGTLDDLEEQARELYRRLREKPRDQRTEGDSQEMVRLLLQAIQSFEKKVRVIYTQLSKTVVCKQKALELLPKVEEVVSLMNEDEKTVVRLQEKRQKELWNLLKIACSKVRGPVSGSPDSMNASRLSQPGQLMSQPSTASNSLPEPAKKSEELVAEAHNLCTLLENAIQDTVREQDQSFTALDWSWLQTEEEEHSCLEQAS
Method in brief: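 Kinase reaction ran 1 h at room temperature with bacterially expressed GST-IkBα substrate and 500 nmol ATP, in 25 mmol/l HEPES pH 7.5, 10 mmol/l Mg acetate, 1 mmol DTT, 0.01% BSA and 0.01% Tween20. Stopped with equal volume Kinase-Glo, 10 min RT, then luminescence of remaining ATP read.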

Row | SMILES | IC50 [2] | IC50 (A549 [1]) | Activity (A549 [3]) | other results
1 | CC1(C)C[C@@H](O)[C@]2(C(=O)O)CC[C@]3(C)C(=CC[C@@H]4[C@@]5(C)CC[C@H](O)C(C)(C)[C@@H]5CC[C@]43C)[C@@H]2C1 | > 10 µmol | > 10 µmol | < 5% | –
2 | CC(C)=CC(=O)O[C@@H]1CC(C)(C)C[C@H]2C3=CC[C@@H]4[C@@]5(C)CCC(=O)C(C)(C)[C@@H]5CC[C@@]4(C)[C@]3(C)CC[C@@]12C(=O)O | 1.56 µmol | 1.19 µmol | < 5% | –
3 | C/C=C(\C)C(=O)O[C@@H]1CC(C)(C)C[C@H]2C3=CC[C@@H]4[C@@]5(C)CC[C@H](OC(=O)/C=C/c6ccccc6)C(C)(C)[C@@H]5CC[C@@]4(C)[C@]3(C)CC[C@@]12C(=O)O | 0.56 µmol | 0.12 µmol | < 5% | remaining at 2 h, 5 mg/ml [4]: 36.8%; remaining at 1 h, 5 mg/ml [5]: 46.8%; remaining at 0.25 h, 5 mg/ml [6]: 74.2%; remaining at 0.5 h, 5 mg/ml [7]: 54.7%; remaining at 8 h, 5 mg/ml [8]: 84.7%; remaining at 12 h, 5 mg/ml [9]: 76.6%; remaining at 5 h, 5 mg/ml [10]: 90.7%; remaining at 2 h, 5 mg/ml [11]: 96.4%; IC50 [12]: 1.2 µmol
4 | CC(C)=CC(=O)O[C@@H]1CC(C)(C)C[C@H]2C3=CC[C@@H]4[C@@]5(C)CC[C@H](OC(=O)/C=C/c6ccccc6)C(C)(C)[C@@H]5CC[C@@]4(C)[C@]3(C)CC[C@@]12C(=O)O | 0.42 µmol | 0.08 µmol | < 5% | remaining at 2 h, 5 mg/ml [4]: 39.2%; remaining at 1 h, 5 mg/ml [5]: 48.1%; remaining at 0.25 h, 5 mg/ml [6]: 74.7%; remaining at 0.5 h, 5 mg/ml [7]: 55.5%; remaining at 8 h, 5 mg/ml [8]: 87.6%; remaining at 12 h, 5 mg/ml [9]: 81%; remaining at 5 h, 5 mg/ml [10]: 92.5%; remaining at 2 h, 5 mg/ml [11]: 97.2%; IC50 [12]: 0.94 µmol
5 | CC1(C)C[C@@H](OC(=O)c2ccccc2Cl)[C@]2(C(=O)O)CC[C@]3(C)C(=CC[C@@H]4[C@@]5(C)CCC(=O)C(C)(C)[C@@H]5CC[C@]43C)[C@@H]2C1 | > 10 µmol | > 10 µmol | < 5% | –
6 | CC1(C)C[C@@H](OC(=O)/C=C/c2ccccc2)[C@]2(C(=O)O)CC[C@]3(C)C(=CC[C@@H]4[C@@]5(C)CCC(=O)C(C)(C)[C@@H]5CC[C@]43C)[C@@H]2C1 | 2.42 µmol | 3.64 µmol | < 5% | –
7 | COC(=O)[C@@]12CC[C@]3(C)C(=CC[C@@H]4[C@@]5(C)CC[C@H](O)C(C)(C)[C@@H]5CC[C@]43C)[C@@H]1CC(C)(C)C[C@H]2O | > 10 µmol | > 10 µmol | < 5% | –
8 | C/C=C(\C)C(=O)O[C@@H]1CC(C)(C)C[C@H]2C3=CC[C@@H]4[C@@]5(C)CC/C(=N\O)C(C)(C)[C@@H]5CC[C@@]4(C)[C@]3(C)CC[C@@]12C(=O)O | > 10 µmol | > 10 µmol | < 5% | –
9 | CC(C)=CC(=O)O[C@@H]1CC(C)(C)C[C@H]2C3=CC[C@@H]4[C@@]5(C)CC/C(=N\O)C(C)(C)[C@@H]5CC[C@@]4(C)[C@]3(C)CC[C@@]12C(=O)O | > 10 µmol | > 10 µmol | < 5% | –
10 | COC(=O)[C@@]12CC[C@]3(C)C(=CC[C@@H]4[C@@]5(C)CCC(=O)C(C)(C)[C@@H]5CC[C@]43C)[C@@H]1CC(C)(C)C[C@H]2O | > 10 µmol | > 10 µmol | < 5% | –
11 | CC1(C)C[C@@H](O)[C@]2(C(=O)O)CC[C@]3(C)C(=CC[C@@H]4[C@@]5(C)CCC(=O)C(C)(C)[C@@H]5CC[C@]43C)[C@@H]2C1 | 6.42 µmol | > 10 µmol | < 5% | –
12 | CC1(C)C[C@@H](OC(=O)c2ccccc2)[C@]2(C(=O)O)CC[C@]3(C)C(=CC[C@@H]4[C@@]5(C)CCC(=O)C(C)(C)[C@@H]5CC[C@]43C)[C@@H]2C1 | > 10 µmol | > 10 µmol | < 5% | –
13 | C/C=C(/C)C(=O)O[C@@H]1CC(C)(C)C[C@H]2C3=CC[C@@H]4[C@@]5(C)CCC(=O)C(C)(C)[C@@H]5CC[C@@]4(C)[C@]3(C)CC[C@@]12C(=O)O [LANTADENE A] | 1.06 µmol | 2.84 µmol | < 5% | –
14 | C/C=C(/C)C(=O)O[C@@H]1CC(C)(C)C[C@H]2C3=CC[C@@H]4[C@@]5(C)CC[C@H](O)C(C)(C)[C@@H]5CC[C@@]4(C)[C@]3(C)CC[C@@]12C(=O)O [Reduced Lantadene A] | 0.98 µmol | 0.79 µmol | < 5% | IC50 [12]: 2.62 µmol
15 | CC(C)=CC(=O)O[C@@H]1CC(C)(C)C[C@H]2C3=CC[C@@H]4[C@@]5(C)CC[C@H](O)C(C)(C)[C@@H]5CC[C@@]4(C)[C@]3(C)CC[C@@]12C(=O)O [Reduced Lantadene B] | 1.02 µmol | 0.43 µmol | < 5% | IC50 [12]: 4.24 µmol

Second part, led by results:

Row | IC50 [2] | SMILES | IC50 (A549 [1]) | Activity (A549 [3]) | other results
16 | 2.8 µmol | C/C=C(\C)C(=O)O[C@@H]1CC(C)(C)C[C@H]2C3=CC[C@@H]4[C@@]5(C)CC[C@H](OC(C)=O)C(C)(C)[C@@H]5CC[C@@]4(C)[C@]3(C)CC[C@@]12C(=O)O | 5.42 µmol | < 5% | –
17 | 2.32 µmol | CC(=O)O[C@H]1CC[C@]2(C)[C@H]3CC=C4[C@@H]5CC(C)(C)C[C@@H](OC(=O)C=C(C)C)[C@]5(C(=O)O)CC[C@@]4(C)[C@]3(C)CC[C@H]2C1(C)C | 4.9 µmol | < 5% | –
18 | 5.04 µmol | C/C=C(\C)C(=O)O[C@@H]1CC(C)(C)C[C@H]2C3=CC[C@@H]4[C@@]5(C)CC[C@H](OC(=O)c6ccccc6)C(C)(C)[C@@H]5CC[C@@]4(C)[C@]3(C)CC[C@@]12C(=O)O | 7.36 µmol | < 5% | –
19 | 4.64 µmol | CC(C)=CC(=O)O[C@@H]1CC(C)(C)C[C@H]2C3=CC[C@@H]4[C@@]5(C)CC[C@H](OC(=O)c6ccccc6)C(C)(C)[C@@H]5CC[C@@]4(C)[C@]3(C)CC[C@@]12C(=O)O | 7.2 µmol | < 5% | –
20 | 4.18 µmol | C/C=C(\C)C(=O)O[C@@H]1CC(C)(C)C[C@H]2C3=CC[C@@H]4[C@@]5(C)CC[C@H](OC(=O)c6ccccc6Cl)C(C)(C)[C@@H]5CC[C@@]4(C)[C@]3(C)CC[C@@]12C(=O)O | 6.8 µmol | < 5% | –
21 | 3.7 µmol | CC(C)=CC(=O)O[C@@H]1CC(C)(C)C[C@H]2C3=CC[C@@H]4[C@@]5(C)CC[C@H](OC(=O)c6ccccc6Cl)C(C)(C)[C@@H]5CC[C@@]4(C)[C@]3(C)CC[C@@]12C(=O)O | 6.52 µmol | < 5% | –
22 | > 10 µmol | CC(=O)O[C@H]1CC[C@]2(C)[C@H]3CC=C4[C@@H]5CC(C)(C)C[C@@H](OC(C)=O)[C@]5(C(=O)O)CC[C@@]4(C)[C@]3(C)CC[C@H]2C1(C)C | > 10 µmol | < 5% | –

Reference: ChEMBL document CHEMBL3112453, “Novel lung adenocarcinoma and nuclear factor-kappa B (NF-κB) inhibitors: synthesis and evaluation of lantadene congeners” (Eur J Med Chem, 2014)
